Data published in ChEMBL document CHEMBL1649409, “One-pot microwave assisted synthesis under green chemistry conditions, antioxidant screening, and cytotoxicity assessments of benzimidazole Schiff bases and pyrimido[1,2-a]benzimidazol-3(4H)-ones” (Eur J Med Chem, 2011).
Calls of active or inactive are those of the source. The rule behind the calls is not given here.

What was measured:
[1] = system: Radical scavenging activity; test: Antioxidant activity assessed as DPPH radical scavenging activity at 0.05 mM after 60 mins; type: functional
Procedure, shortened: (§1)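 DPPH (0.05 mM in absolute ethanol) mixed with an equal volume of compound in DMSO (final 0.05 mM). Shaken vigorously, left 20 or 60 min, absorbance read at 517 nm. Percent activity calculated; three replicates averaged.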

[2] = system: Radical scavenging activity; test: Antioxidant activity assessed as DPPH radical scavenging activity at 0.05 mM after 20 mins; type: functional; procedure, shortened: as §1
[3] = Antioxidant activity assessed as protection against […]-induced linoleic acid lipid peroxidation 0.1 mM; type: functional
Procedure, shortened: (§2)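 Linoleic acid sodium salt (16 mM solution) in 0.05 M phosphate buffer, pH 7.4, prethermostated at 37 °C. Oxidation started at 37 °C under air with 40 mM AAPH solution, with compound aliquots in DMSO present. Blanks carry the same DMSO level. Conjugated diene hydroperoxide formation followed by absorbance increase at 234 nm. At least triplicate, averaged.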

[4] = system: Glycine max; test: Inhibition of soybean LOX at 0.01 mM
Procedure, shortened: (§3)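 Soybean lipoxygenase solution (1/9×10^-4 w/v in saline) incubated at RT with sodium linoleate and compound in DMSO. Conversion to 13-hydroperoxylinoleic acid recorded at 234 nm against a standard inhibitor. At least triplicate, averaged.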

[5] = Antioxidant activity assessed as protection against […]-induced linoleic acid lipid peroxidation 0.01 mM; type: functional; procedure, shortened: as §2
[6] = system: Glycine max; test: Inhibition of soybean LOX at 0.1 mM; procedure, shortened: as §3
[7] = Cytotoxicity against human lung fibroblast assessed as cell viability at 0.17 mM after 24 hrs by MTT assay; type: cell-based; settings: human lung fibroblasts, read-out: Activity
Procedure, shortened: (§4)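 Human lung fibroblasts, passage 19, grown in DMEM with 10% FBS, penicillin and streptomycin at 37 °C, 5% CO2. Seeded at 3×10^4 cells/mL and allowed to adhere 24 h. Exposed 24 h to compounds in DMSO (≤1% final), 1–50 µg/mL. After washing, MTT (5 mg/mL in PBS) added for 4–6 h at 37 °C. Formazan dissolved in isopropanol, read at 570 nm. At least three measurements.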

[8] = Cytotoxicity against human lung fibroblast assessed as cell viability at 0.02 mM after 24 hrs by MTT assay; type: cell-based; settings: 20 µM; procedure, shortened: as §4
[9] = Cytotoxicity against human lung fibroblast assessed as cell viability at 50 ug/ml after 24 hrs by MTT assay; type: cell-based; settings: human lung fibroblasts, read-out: Activity; procedure, shortened: as §4
[10] = Cytotoxicity against human lung fibroblast assessed as cell viability at 0.03 to 0.037 mM after 24 hrs by MTT assay; type: cell-based; settings: human lung fibroblasts, in the assay text read “0.003 to 0.037 mM” for “0.03 to 0.037 mM”, read-out: Activity; procedure, shortened: as §4
[11] = Cytotoxicity against human lung fibroblast assessed as cell viability at 0.04 mM after 24 hrs by MTT assay; type: cell-based; settings: 40 µM; procedure, shortened: as §4
[12] = Cytotoxicity against human lung fibroblast assessed as cell viability at 0.16 mM after 24 hrs by MTT assay; type: cell-based; settings: human lung fibroblasts, read-out: Activity; procedure, shortened: as §4

| Structure (SMILES) | inhibition [1] | inhibition [2] | inhibition [3] | inhibition [4] | inhibition [5] | inhibition [6] | viability at 24 h, 170 µM [7] | Activity [8] | viability at 24 h, 50 ug/ml [9] | viability at 24 h, up to 37 µM [10] | Activity [11] | viability at 24 h, 160 µM [12] |
| --- | --- | --- | --- | --- | --- | --- | --- | --- | --- | --- | --- | --- |
| CC1(c2ccc(Br)cc2)C(=O)C(c2ccc(Br)cc2)=Nc2nc3ccccc3n21 (stereo not drawn) | 2% | 3% | 78% | 51% | 9% | 61% |  |  |  |  |  |  |
| C/C(=N\c1nc2ccccc2[nH]1)c1cccc(Br)c1 | 6% | inactive | 97% | inactive | 65% | inactive |  |  |  |  |  |  |
| C/C(=N\c1nc2ccccc2[nH]1)c1ccccc1 | 5% | 0.3% | 67% | inactive | 18% | inactive |  |  |  |  |  |  |
| Cc1cc(C(C)(C)C)c(O)c(C(C)(C)C)c1 | 60% | 31% |  |  |  |  |  |  |  |  |  |  |
| CC(Cc1ccc(O)c(O)c1)C(C)Cc1ccc(O)c(O)c1 (stereo not drawn) | 83% | 81% |  | 40% |  | 84% |  |  |  |  |  |  |
| C/C(=N\c1nc2ccccc2[nH]1)c1ccc2ccccc2c1 | 7% | 5% | 97% | 18% | 26% | 98% | 62.5% |  |  |  |  |  |
| C/C(=N\c1nc2ccccc2[nH]1)c1ccc(Cl)cc1 | 4% | 3% | 26% | 62% |  | 85% |  |  |  |  |  |  |
| CC1(c2cccc(Br)c2)C(=O)C(c2cccc(Br)c2)=Nc2nc3ccccc3n21 (stereo not drawn) | 3% | inactive |  | inactive | 51% | 12% |  |  |  |  |  |  |
| CC1(c2ccc(Cl)cc2)C(=O)C(c2ccc(Cl)cc2)=Nc2nc3ccccc3n21 (stereo not drawn) | 2% | 2% | 97% | inactive | 33% | inactive |  | Non-toxic | 37% |  |  |  |
| COc1ccc(/C(C)=N/c2nc3ccccc3[nH]2)cc1 | 3% | 4% | 68% | 22% | 12% | 65% |  |  |  | 56% |  |  |
| Cc1cccc(C2=Nc3nc4ccccc4n3C(C)(c3cccc(C)c3)C2=O)c1 (stereo not drawn) | 5% | 4% | 84% | inactive | 35% | 19% |  |  |  |  |  |  |
| Cc1c(C)c2c(c(C)c1O)CCC(C)(C(=O)O)O2 (stereo not drawn) |  |  | 63% |  |  |  |  |  |  |  |  |  |
| C/C(=N\c1nc2ccccc2[nH]1)c1ccc(C)cc1 | 8% | inactive | 84% | inactive | 47% | inactive |  |  |  |  |  |  |
| CC1(c2ccccc2)C(=O)C(c2ccccc2)=Nc2nc3ccccc3n21 (stereo not drawn) | 1% | 2% | 100% | 49% | 11% | 100% |  |  |  |  |  |  |
| COc1cccc(/C(C)=N/c2nc3ccccc3[nH]2)c1 | inactive | inactive | 100% | inactive | 69% | 42% |  |  |  |  |  |  |
| COc1cccc(C2=Nc3nc4ccccc4n3C(C)(c3cccc(OC)c3)C2=O)c1 (stereo not drawn) | 2% | 3% | 100% | inactive | 3% | inactive |  |  | 63% |  | Non-toxic |  |
| C/C(=N\c1nc2ccccc2[nH]1)c1ccc(Br)cc1 | 4% | inactive | 50% | inactive | 22% | 18% |  |  |  |  |  | 73.6% |
| C/C(=N\c1nc2ccccc2[nH]1)c1cccc(C)c1 | inactive | inactive | 77% | inactive | 63% | 8% |  |  |  |  |  |  |
| Cc1ccc(C2=Nc3nc4ccccc4n3C(C)(c3ccc(C)cc3)C2=O)cc1 (stereo not drawn) | inactive | inactive | 80% | inactive | 8% | 40% |  |  |  |  |  |  |
